The source of these data is PMC8900268 (Journal of medicinal chemistry, 2021).

For one test, the system named is RS4;11 cells. Kind of test: MTS cell viability assay in RS4. Type of test: cell-based. (Formazan colour is commonly taken as a measure of viable cells.)
In test [1] the test system is MOLT-4 cells. Put plainly: MTS cell viability assay in MOLT-4 cells. The test is classed as cell-based. To be noted: Homo sapiens, MOLT-4, 48 h, read-out: IC50, cell-killing potency in MOLT-4.
The next test addresses BCL-2 (Homo sapiens, UniProt P10415+P40337). Kind of test: AlphaScreen displacement binding assay, BCL-2. To be noted: displacement of Biotin-Bim. Background: In Alpha technology, singlet oxygen from a donor bead excites a nearby acceptor bead.
The test system of the next test is human platelets. To be noted: earlier study; ref 10a; cited from earlier work.
In test [2] the target is {BCL-2:compound:VCB} ternary complexes (Homo sapiens, UniProt P10415+P40337). Put plainly: NanoBRET ternary complex formation with BCL-2 and VCB in live 293T cells. The test is classed as cell-based. To be noted: 6 h. An outline of the steps: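 HEK 293T cells were transfected with 1 μg HaloTag-VHL, 10 ng HiBit-BCL-2 and 10 ng LgBit. After 24 h, 2×10^4 cells/well were placed in phenol-red-free Opti-MEM with 4% FBS ± HaloTag NanoBRET 618 ligand overnight at 37 °C. Serially diluted test compound was added for 6 h, then Nano-Glo substrate. mBRET ratio calculated. Mean ± s.e.m. of two independent experiments in triplicate.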
Sequence of {BCL-2:compound:VCB} ternary complexes (P10415 whole entry): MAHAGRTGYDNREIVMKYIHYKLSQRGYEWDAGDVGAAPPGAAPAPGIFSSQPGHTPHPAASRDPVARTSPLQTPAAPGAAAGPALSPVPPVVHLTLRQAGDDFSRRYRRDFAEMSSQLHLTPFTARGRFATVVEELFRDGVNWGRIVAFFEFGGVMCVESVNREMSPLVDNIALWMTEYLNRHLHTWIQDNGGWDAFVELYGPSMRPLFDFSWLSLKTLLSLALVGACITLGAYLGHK
Sequence of {BCL-2:compound:VCB} ternary complexes (P40337 whole entry): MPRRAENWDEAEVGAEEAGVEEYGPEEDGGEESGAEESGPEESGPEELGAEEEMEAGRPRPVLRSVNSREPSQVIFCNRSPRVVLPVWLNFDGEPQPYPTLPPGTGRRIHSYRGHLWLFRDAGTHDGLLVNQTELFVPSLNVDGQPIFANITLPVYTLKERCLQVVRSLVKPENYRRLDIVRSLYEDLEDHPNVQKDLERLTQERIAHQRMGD
Sequence of {BCL-2:compound:VCB} ternary complexes (Q15370 whole entry partner): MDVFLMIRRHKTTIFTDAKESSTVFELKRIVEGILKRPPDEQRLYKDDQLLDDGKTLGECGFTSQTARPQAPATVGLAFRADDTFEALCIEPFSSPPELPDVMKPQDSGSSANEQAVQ
Sequence of {BCL-2:compound:VCB} ternary complexes (Q15369 whole entry partner): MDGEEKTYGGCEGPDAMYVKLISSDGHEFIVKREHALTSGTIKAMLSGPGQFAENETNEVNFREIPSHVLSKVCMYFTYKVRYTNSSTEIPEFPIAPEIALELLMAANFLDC
In general terms: In BRET a luciferase serves as donor, and the signal depends on an acceptor being close.

A further test concerns the target BCL-2:Bim interaction (Homo sapiens, UniProt P10415). Kind of test: Co-immunoprecipitation of Bim with BCL-2 in RS4. The test is classed as cell-based. As to conditions: RS4;11 cells, 12 h, immunoprecipitation with BCL-2. In short, it runs like this: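 RS4;11 cells were treated with test compound for 12 h, ±VHL-032. Lysis in IP buffer with protease/phosphatase inhibitors, then 15000 rpm spin. 1 mg lysate was precleared with mouse IgG and protein A/G agarose for 1 h at 4 °C. IP with 2 μg anti-BCL-2 (or IgG) overnight at 4 °C, then beads for 2 h. After three washes, immunoblotted for Bim. Inputs probed for Bim, BCL-2 and β-actin. Two independent experiments.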

Test [3] deals with MOLT-4 cells. As to conditions: ref 10a; cited from earlier work.
The target of a further test is BCL-XL (Homo sapiens, UniProt P40337+Q07817). Put plainly: AlphaScreen displacement binding assay, BCL-XL. As to conditions: displacement of Biotin-Bad.
Sequence of BCL-XL (Q07817 1-212 limits assumed): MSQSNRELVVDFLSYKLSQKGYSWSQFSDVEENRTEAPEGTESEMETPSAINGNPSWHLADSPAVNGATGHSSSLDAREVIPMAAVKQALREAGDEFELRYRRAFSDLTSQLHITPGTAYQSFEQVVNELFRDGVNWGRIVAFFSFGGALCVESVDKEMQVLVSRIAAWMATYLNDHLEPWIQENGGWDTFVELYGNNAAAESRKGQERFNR
Sequence of BCL-XL (P40337 whole entry): as the sequence (P40337 whole entry) above
Sequence of BCL-XL (Q15369 whole entry partner): as the sequence (Q15369 whole entry partner) above
Sequence of BCL-XL (Q15370 whole entry partner): as the sequence (Q15370 whole entry partner) above
Sequence of BCL-XL (Q13617 whole entry partner): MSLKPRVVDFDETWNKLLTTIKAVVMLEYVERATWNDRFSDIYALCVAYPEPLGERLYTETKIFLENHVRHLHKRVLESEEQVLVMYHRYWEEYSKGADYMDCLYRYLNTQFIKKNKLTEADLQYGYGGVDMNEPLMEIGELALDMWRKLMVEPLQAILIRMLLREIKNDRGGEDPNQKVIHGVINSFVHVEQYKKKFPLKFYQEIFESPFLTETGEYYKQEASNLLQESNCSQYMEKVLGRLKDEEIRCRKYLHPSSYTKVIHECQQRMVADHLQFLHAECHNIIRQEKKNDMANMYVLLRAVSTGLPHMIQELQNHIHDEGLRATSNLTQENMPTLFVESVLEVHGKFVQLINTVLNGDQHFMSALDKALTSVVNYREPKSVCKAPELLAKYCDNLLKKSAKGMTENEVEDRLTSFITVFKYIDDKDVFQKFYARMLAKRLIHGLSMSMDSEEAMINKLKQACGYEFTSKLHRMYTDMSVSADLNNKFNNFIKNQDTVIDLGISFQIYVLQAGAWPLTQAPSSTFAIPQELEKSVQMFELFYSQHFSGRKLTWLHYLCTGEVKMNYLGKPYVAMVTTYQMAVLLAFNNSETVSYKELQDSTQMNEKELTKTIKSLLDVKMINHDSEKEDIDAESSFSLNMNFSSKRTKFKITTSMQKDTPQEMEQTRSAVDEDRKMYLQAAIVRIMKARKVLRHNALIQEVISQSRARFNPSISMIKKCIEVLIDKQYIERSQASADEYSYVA

By IC50 is commonly meant the concentration at which inhibition is half-maximal. As usually defined, the Kd is the free concentration of one partner at which half of the binding sites on the other are occupied at equilibrium, for simple one-to-one binding.

Sequence of BCL-2 (P10415 1-211 limits assumed): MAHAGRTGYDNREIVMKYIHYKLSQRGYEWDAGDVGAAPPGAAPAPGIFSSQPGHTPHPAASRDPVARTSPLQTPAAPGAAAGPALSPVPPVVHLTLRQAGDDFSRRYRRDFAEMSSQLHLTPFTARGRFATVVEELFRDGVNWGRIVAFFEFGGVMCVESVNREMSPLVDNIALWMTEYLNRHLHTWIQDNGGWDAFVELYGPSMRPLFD
Sequence of BCL-2 (P40337 whole entry): as the sequence (P40337 whole entry) above
Sequence of BCL-2 (Q15369 whole entry partner): as the sequence (Q15369 whole entry partner) above
Sequence of BCL-2 (Q15370 whole entry partner): as the sequence (Q15370 whole entry partner) above
Sequence of BCL-2 (Q13617 whole entry partner): as the sequence (Q13617 whole entry partner) above
Sequence of BCL-2:Bim interaction (P10415 whole entry): as the sequence (P10415 whole entry) above

On to `Cc1ncsc1-c1ccc([C@H](C)NC(=O)[C@@H]2C[C@@H](O)CN2C(=O)[C@@H](NC(=O)CCCCCC(=O)N2CCN(CC[C@H](CSc3ccccc3)Nc3ccc(S(=O)(=O)NC(=O)c4ccc(N5CCN(CC6=C(c7ccc(Cl)cc7)CCC(C)(C)C6)CC5)cc4)cc3S(=O)(=O)C(F)(F)F)CC2)C(C)(C)C)cc1` [DT2216], for which the IC50 with RS4;11 cells (Homo sapiens, RS4-11, 48 h, read-out: IC50, cell-killing potency in RS4;11) amounted to 212 ± 27.4 nM; with MOLT-4 cells [1], 75.3 ± 9.1 nM. Besides, the “activity loss (IC50 change) after pre-treatment with VHL-032” value in the test on RS4;11 cells (RS4;11 cells, 48 h, pre-treatment with VHL-032 (10 μM)) was “no significant IC50 value changes”. The Kd was determined as 1.46 ± 0.41 nM on BCL-2 (Kd BCL-2 w VHL, ternary binding, with GST-VCB); 2.25 ± 0.33 nM at BCL-2 (Kd BCL-2 w/o VHL, binary binding, without VCB); 2.18 ± 0.51 nM at BCL-XL (Kd BCL-XL w VHL, ternary binding, with GST-VCB); 7.58 ± 0.62 nM on BCL-XL (Kd BCL-XL w/o VHL, binary binding, without VCB). In addition, the “selectivity for MOLT-4 over human platelets” value in the test with human platelets is ~ 200 fold. The “formation of {BCL-2:compound:VCB} ternary complexes in live cells” value in test [2] is listed as “could not”. Moreover, the “effect on BCL-2:Bim interaction” value on BCL-2:Bim interaction is “minimal effect”. Moreover, the “fold more potent than warhead ABT-263 against MOLT-4” value in the test on MOLT-4 cells [3] was 4 fold.
